HSF1 inhib: HSF1 inhibitors in luciferase reporter cells, primary screen, cell-based, NIH3T3, luminescence. NIH3T3-HGL HSE-luciferase, MG132-induced, luminescence 8 h; stronger effect = lower value. activity change, negative = inhibition, % at 7.5 µM (by protocol). AID 2098, 2009. actives 0.77% (n = 300,000);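 active = more than half of replicate wells show activity change below -50%, luminescence cut by over half; inconclusive = some wells, but at most half, below -50%; inactive = no replicate well below -50%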;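 also: luciferase reports HSF-1 transcriptional activity via heat shock element; 0% = median of DMSO wells and -100% = zero luminescence signal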
DNA FID counter-1: compounds displacing fluorescent DNA intercalator, primary screen, artefact control for HCV NS3 helicase inhibitor project, biochemical, FID fluorescence. DNA fluorescent intercalator displacement. inhibition, % at 7.9 µM. actives 0.17% (n = 290,000);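 also: 0% = vehicle and 100% = reference compound; higher means more ethidium bromide displaced from hairpin DNA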
core dimer inh: inhibitors of HCV core protein dimerization, primary screen, biochemical, TR-FRET, high-throughput; AID 1899, 2009; actives 0.33% (n = 300,000); TR-FRET GST/Flag-core106 dimerization, 1536-well; inhibition, % at 5 µM;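 active = inhibition above the mean of all tested compounds plus 3 SD, set per screening campaign, cut at about 45% in these data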
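test system = GST/Flag-tagged HCV core106 proteins | probe or stimulus = Eu donor and XL665 acceptor anti-tag antibodies | times = compound-protein-antibody incubation 4 h at 22.5 °C | signal = TR-FRET, excitation 340 nm, emission 617 and 671 nm | measure = percent inhibition of core106 dimerization signal | controls = wells lacking GST-core106 and wells with excess unlabelled core106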
HSF1 activator: HSF-1 activators, primary screen, NIH3T3-HGL cells, MG132 stress, luminescence, single point; NIH3T3-HGL HSF-1 luciferase reporter, 8 h; 100% = twice DMSO control signal; activation, % at 9 µM; actives 1.7% (n = 300,000); AID 504408, 2011;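 active = mean replicate activation of at least 50% with a set share of replicates each reaching 50%; inconclusive = only one of those two conditions met; inactive = mean below 50% and too few replicates reaching it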;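 also: 0% = median of the neutral control wells and 100% = twice that signal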
NS3 helicase inh: inhibitors of HCV NS3 helicase, primary screen, biochemical, Cy5 molecular beacon fluorescence; Hepatitis C virus NS3 helicase; NS3 helicase DNA unwinding; inhibition, % at 10.9 µM; actives 0.56% (n = 290,000); AID 1800, 2009;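 active = inhibition above the mean of all tested compounds plus 3 SD, set per campaign, cut at about 35% in these data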;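 also: 0% = DMSO wells and 100% = thioflavine S control wells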
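assay system = NS3 helicase fragment of HCV | buffer or medium = MOPS pH 6.5, MgCl2, DTT, Tween20, BSA | timing = 60 min unwinding reaction at 25 °C after ATP addition | signal = Cy5 beacon fluorescence read at start and 1 h | read-out basis = % inhibition of unwinding | control set = low DMSO, high thioflavine S at 110 µM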
HSP90 inh: HSP90 inhibitors, primary screen, cell lysate, luminescence; Heat shock protein HSP 90 (rabbit reticulocyte lysate; luciferase refolding); Rabbit reticulocyte lysate, luciferase refolding luminescence, 3 h; inhibition, % at 5.6 µM; actives 0.91% (n = 290,000);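 active = inhibition above the screen-wide mean plus 3 SD, computed separately per campaign, cut at about 16% in these data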;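 also: 0% = DMSO wells and 100% = 60 µM geldanamycin wells; inhibitors lower the luminescence because luciferase stays unfolded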
NS3 hel confirm: HCV NS3 helicase inhibitors, retest, confirmation, biochemical, Cy5 molecular beacon fluorescence, triplicate; shares compounds with NS3 helicase inh; NS3 helicase DNA unwinding; inhibition, % at 10.9 µM; actives 31% (n = 1,600);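 active = inhibition above the mean of all tested compounds plus 3 SD, cutoff set per campaign, cut at about 36% in these data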
DNA FID counter-2: compounds displacing fluorescent DNA intercalator, artefact control for HCV NS3 helicase inhibitor project, biochemical, FID fluorescence, triplicate; shares compounds with NS3 helicase inh; DNA fluorescent intercalator displacement; inhibition, % at 7.9 µM; actives 4% (n = 1,600); AID 1945, 2009;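 also: 0% = vehicle and 100% = reference compound; higher means more displacement of ethidium bromide from the DNA hairpin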
An asterisk follows results filed as active; ? = inconclusive; nt = no result given. Only some compounds are listed: those with a hit (about 3.9% of all), similar ones and a draw of the others. Rule as the data show it, unless noted: active = inhibition above about 37%; inactive = the rest.

SMILES | HSF1 inhib | DNA FID counter-1 | core dimer inh | HSF1 activator | NS3 helicase inh | HSP90 inh | NS3 hel confirm | DNA FID counter-2
CCCCCCCN1C2=NCCCN2c2ccccc21 | -6.1 | 13.5 | -0.9 | -0.3 | -11.4 | -4.1 | nt | nt
CC1(C)Oc2cc(N)c([N+](=O)[O-])cc2O1 | 1.7 | 1.1 | -11.8 | 6.9 | 53.6* | -5.5 | -12.9 | 3.9
CCOc1ccc(N=C2NN=C(c3cc(C)n(CC4CCCO4)c3C)CS2)cc1 (stereo unspecified) | -5.9 | -10.9 | 19.1 | -3.0 | 40.7* | 1.6 | 16.9 | 11.7
O=C(Nc1ccc2c(c1)OCCO2)C1CCCN1C(=O)Nc1ccc(F)cc1 (stereo unspecified) | -10.7 | -7.5 | 2.0 | -15.5 | -0.8 | 1.3 | nt | nt
O=C(COC(=O)c1ccccc1SCC(=O)N1CCCC1)Nc1ccccc1 | -6.6 | -42.8 | -22.2 | -14.1 | 38.0* | 0.7 | -10.8 | -17.2
COC1=C/C(=C/c2c(N)n3nc(-c4ccc(C)cc4)sc3nc2=O)C=CC1=O | nt | -3.1 | nt | nt | 44.2* | 0.9 | 25.3 | -14.8
Cc1ccc(S(=O)(=O)Nc2ccc3oc(=O)sc3c2)c(C)c1 | 14.6 | -6.8 | -10.3 | 9.6 | -0.9 | 1.4 | nt | nt
CCc1ccc(NC(=O)Nc2cccs2)cc1 | 11.4 | -8.3 | 6.5 | 3.1 | 43.9* | 14.6 | -15.5 | 12.2
O=C(CCc1nc2ccccc2c(=O)[nH]1)NCC(=O)Nc1ccc(F)c(F)c1 | -1.2 | nt | 0.7 | 12.1 | nt | nt | nt | nt
CN(C)c1ccc(/C=N/NC2=NS(=O)(=O)c3ccccc32)cc1 | -2.3 | -15.7 | -30.9 | 0.3 | 39.7* | 5.9 | -5.7 | -13.6
CN(CC(=O)N1CCN(c2ccccc2)CC1)S(=O)(=O)c1cnc[nH]1 | -7.0 | 6.6 | 6.5 | 0.2 | -3.5 | 0.5 | nt | nt
O=C(Cn1cnc2ccccc2c1=O)NCCC(=O)N1CCN(Cc2ccccc2)CC1 | -3.6 | -10.0 | -0.3 | -7.3 | 38.3* | 3.2 | -18.9 | -5.1
Cc1ccc(OCC(=O)N/N=C/C=C/c2ccco2)c(Br)c1 | 1.8 | -14.9 | nt | -0.1 | 17.9 | 5.8 | nt | nt
Clc1cccc(Cl)c1C1Nc2cccc3cccc(c23)N1 | -4.5 | -13.2 | 37.0 | -7.2 | 74.8* | 4.6 | -33.1 | 20.5
O=C1CCCC2=C1C(c1ccco1)Nc1ccc3ccccc3c12 (stereo unspecified) | 16.1 | -6.5 | 71.3* | 31.2 | 41.2* | -4.4 | 35.6 | -6.4
COc1ccc(/C=C/CN2CCN(CC(C)C)C(CCO)C2)cc1 (stereo unspecified) | 7.1 | -1.8 | 5.5 | 3.2 | -16.6 | 1.0 | nt | nt
COc1ccc(N2C(=O)/C(=C/c3ccc([N+](=O)[O-])cc3)C=C2c2ccccc2)cc1 | 15.2 | -0.7 | 17.2 | 22.6 | 2.1 | -0.7 | nt | nt
C=CCn1c(SCC(=O)N2CCOCC2)nc2scc(-c3ccco3)c2c1=O | -4.0 | -15.1 | 15.2 | 28.9 | 15.1 | -0.8 | nt | nt
CC(C)c1ccc(C2CC(=O)N3CN(C)CSC3=C2C#N)cc1 (stereo unspecified) | 8.4 | -33.4 | -2.9 | -15.0 | 45.3* | -0.6 | 24.6 | -5.4
CCOC(=O)N1CCC(N2Cc3cccc(C(=O)NCc4ccccn4)c3C2=O)CC1 | -22.6 | -28.8 | -22.8 | -41.8 | 3.5 | 1.6 | nt | nt
c1ccc(N/N=C(\Cc2ncc[nH]2)c2ccccc2)cc1 | 3.6 | -4.4 | -3.1 | 0.4 | 9.2 | 4.2 | nt | nt
COc1cccc(NC(=S)Nc2cccc3ccccc23)c1 | 12.2 | 1.6 | 9.4 | 5.5 | 48.9* | 13.2 | 1.9 | -5.8
O=[N+]([O-])c1ccc(N2N=C(c3ccco3)CC2c2ccccc2)cc1 (stereo unspecified) | 30.5 | -18.6 | 87.4* | 42.9 | 38.2* | 3.9 | 17.6 | 26.2
COc1ccc(/C=N/NC2=NS(=O)(=O)c3ccccc32)cc1OC(C)=O | -9.1 | -7.1 | -3.4 | -17.4 | 51.5* | 0.2 | -0.2 | -1.1
CCCCC1=CC2=C(c3ccco3)C(=O)C(C)(OC(=O)c3ccc(OC)cc3)C(=O)C2=CN1Cc1ccccc1 (stereo unspecified) | 18.1 | nt | 14.6 | 32.1 | nt | nt | nt | nt
SMILES | HSF1 inhib | DNA FID counter-1 | core dimer inh | HSF1 activator | NS3 helicase inh | HSP90 inh | NS3 hel confirm | DNA FID counter-2
CCCCc1c(C)nc2c(OC)cccc2c1SCC(=O)O | 5.2 | -30.5 | 7.6 | 8.6 | 37.0* | 7.8 | -1.4 | -0.4
Cc1scc(C(=O)N/N=C/c2ccco2)c1C | 2.5 | -4.1 | -1.6 | -3.9 | 0.6 | 1.4 | nt | nt
O=C(/C=C/c1ccc(F)cc1)NC(=S)Nc1ccccc1O | 17.9 | -11.3 | nt | 26.2 | 3.0 | -4.1 | nt | nt
O=[N+]([O-])c1ccc(O)c2cccnc12 | 4.4 | 2.6 | -4.2 | 9.6 | -12.5 | -2.7 | nt | nt
O=C(/C=C/c1ccccc1)NC1CCCc2ccccc21 (stereo unspecified) | 6.6 | -21.0 | -0.6 | 1.0 | 0.0 | -2.3 | nt | nt
O=C(NNS(=O)(=O)c1ccc(F)cc1)c1cc(Cl)ccc1O | -3.6 | -6.2 | nt | -2.3 | 10.0 | -5.2 | nt | nt
CC(=O)OCCNc1cc(SCc2ccco2)c2nonc2c1[N+](=O)[O-] | -1.2 | 0.5 | 3.6 | 17.0 | 46.9* | 2.8 | -17.1 | 19.5
Nc1c(C(=O)Nc2ccc(Br)cc2)sc2nc(-c3ccco3)ccc12 | 6.2 | -12.7 | 33.8 | 14.0 | 68.6* | -0.7 | 28.4 | 5.3
C/C(=N\NC(=O)CC1(C)OCCO1)c1cccs1 | -15.0 | -3.7 | -12.1 | -9.5 | 45.8* | 3.6 | -8.4 | -0.5
COCCn1c(C)cc(C2=NNC(=Nc3ccc(Cl)cc3Cl)SC2)c1C | -10.6 | -12.3 | 24.5 | -9.2 | 36.7* | 9.1 | 22.3 | -5.4
C/C=C\C=C/C(=O)Nc1cccc(C2=NOC3(C2)C[C@@H](C(N)=O)N(C(=O)COc2ccc(Cl)cc2)C3)c1 (stereo partly specified) | -0.5 | nt | 24.6 | nt | nt | nt | nt | nt
Cc1ccc(NCC(=O)N/N=C\c2ccc([N+](=O)[O-])o2)cc1 | 10.3 | -1.3 | -2.0 | 30.6 | 15.2 | -0.7 | nt | nt
Nc1ncnc2c1nc(Sc1ccc(Cl)cc1)n2[C@@H]1O[C@@H]2COP(=O)(O)O[C@H]2[C@H]1O | -8.5 | nt | 3.3 | -18.8 | nt | nt | nt | nt
COc1cccc(NS(=O)(=O)c2ccc3c(c2)C2C=CCC2C(c2ccc(C(=O)O)cc2)N3)c1 (stereo unspecified) | -8.6 | -0.2 | 10.6 | -8.8 | 43.0* | 3.9 | 52.3* | 41.9*

Bioassay records: PubChem, several laboratories
